Test [1] addresses Mitogen-activated protein kinase 10 (Homo sapiens) (UniProt P53779). Nature of the test: Inhibition of JNK3 at 10 uM by Cherenkov counting in presence of 20 uM ATP.
The target of test [2] is T1, Casein kinase I isoform delta (Homo sapiens, UniProt P48730). Nature of the test: Inhibition of CK1delta by Cherenkov counting in presence of 20 uM ATP.
Target sequence in this assay (P48730 whole entry, canonical isoform): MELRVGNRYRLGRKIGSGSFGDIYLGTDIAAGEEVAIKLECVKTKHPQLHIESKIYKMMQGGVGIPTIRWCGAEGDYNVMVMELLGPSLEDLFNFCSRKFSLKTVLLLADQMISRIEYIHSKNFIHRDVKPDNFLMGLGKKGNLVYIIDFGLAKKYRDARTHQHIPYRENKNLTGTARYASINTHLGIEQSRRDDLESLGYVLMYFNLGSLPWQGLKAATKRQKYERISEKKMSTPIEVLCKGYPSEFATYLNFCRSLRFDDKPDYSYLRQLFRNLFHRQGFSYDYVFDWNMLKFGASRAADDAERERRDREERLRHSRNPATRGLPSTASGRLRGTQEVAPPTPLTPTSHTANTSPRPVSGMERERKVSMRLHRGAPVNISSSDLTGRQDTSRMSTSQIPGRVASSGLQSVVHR
Test [3] addresses Mitogen-activated protein kinase 9 (Homo sapiens) (UniProt P45984). Nature of the test: Inhibition of JNK2 at 10 uM by Cherenkov counting in presence of 20 uM ATP.
The nature of test [4]: Cell cycle arrest in human AC1-M88 cells assessed as accumulation at S phase at 0.38 uM after 48 hrs by propidium iodide staining-based FACS analysis. The format is functional. (In general: Flow cytometry measures light scatter and fluorescence of single cells or particles in a stream.)
In test [5] the target is T1, Casein kinase I isoform delta. Put plainly: Inhibition of recombinant CK1delta kinase domain at 5 nM by ATP competitive binding assay.
Target sequence in this assay (P48730 whole entry, looked up, canonical isoform): as the sequence (P48730 whole entry, canonical isoform) above
The target of test [6] is Casein kinase I isoform delta (Rattus norvegicus) (UniProt Q06486). As to conditions: 5 nM.
Sequence of Casein kinase I isoform delta (Rattus norvegicus) (Q06486 whole entry, looked up, the tested form may be a part, canonical isoform): as the sequence (P48730 whole entry, canonical isoform) above, with I381V counted along it
A short description of test [7]: Cell cycle arrest in human AC1-M88 cells assessed as accumulation at G1 phase at 0.38 uM after 48 hrs by propidium iodide staining-based FACS analysis. In kind it is functional.
Test [8] is described as follows: Cell cycle arrest in human AC1-M88 cells assessed as accumulation at G2 phase at 0.26 uM after 48 hrs by propidium iodide staining-based FACS analysis. The format is functional.
Test [9] has as its target T1, Casein kinase I isoform delta. Put plainly: Inhibition of recombinant CK1delta kinase domain at 10 nM by ATP competitive binding assay.
Target sequence in this assay (P48730 whole entry, looked up, canonical isoform): as the sequence (P48730 whole entry, canonical isoform) above
Test [10] is described as follows: Cell cycle arrest in human AC1-M88 cells assessed as accumulation at G1 phase at 0.26 uM after 48 hrs by propidium iodide staining-based FACS analysis. In kind it is functional. In a few lines: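 AC1-M88 cells (extravillous trophoblast fused with the Jeg-3 choriocarcinoma mutant AC1-1) were grown in DMEM/F-12 with 10% FCS at 37 °C in humidified 5% CO2. Cells were exposed to compound for 48 h alongside a DMSO control (0.004% final), then fixed and stained with propidium iodide. Cell cycle was read by flow cytometry with the Cycle Test Plus kit.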

The target in test [11] is Casein kinase I isoform delta (Rattus norvegicus) (UniProt Q06486). Nature of the test: Inhibition of GST-fused rat CK1delta at 10 nM by Cherenkov counting in presence of 20 uM ATP.
Test [12] has as its system Casein kinase I isoform delta (Rattus norvegicus), Q06486 [M82F]. Nature of the test: Inhibition of GST-fused rat CK1delta M82F mutant at 10 nM by Cherenkov counting in presence of 20 uM ATP.
Test [13] is described as follows: Cell cycle arrest in human AC1-M88 cells assessed as accumulation at S phase at 0.26 uM after 48 hrs by propidium iodide staining-based FACS analysis. In kind it is functional.
Test [14] can be described thus: Cell cycle arrest in human AC1-M88 cells assessed as accumulation at subG1 phase at 0.26 uM after 48 hrs by propidium iodide staining-based FACS analysis. The format is functional.

pIC50: −log10 of the molar value. Active and inactive are the calls of the source. The calls are words filed in the database; no cut-off is given here.

One may read the inhibition as the percentage by which the read-out fell short of the control. The pIC50 is the negative decadic logarithm of the IC50, by convention in mol/L.

Sequence of Mitogen-activated protein kinase 10 (Homo sapiens) (P53779 whole entry, canonical isoform): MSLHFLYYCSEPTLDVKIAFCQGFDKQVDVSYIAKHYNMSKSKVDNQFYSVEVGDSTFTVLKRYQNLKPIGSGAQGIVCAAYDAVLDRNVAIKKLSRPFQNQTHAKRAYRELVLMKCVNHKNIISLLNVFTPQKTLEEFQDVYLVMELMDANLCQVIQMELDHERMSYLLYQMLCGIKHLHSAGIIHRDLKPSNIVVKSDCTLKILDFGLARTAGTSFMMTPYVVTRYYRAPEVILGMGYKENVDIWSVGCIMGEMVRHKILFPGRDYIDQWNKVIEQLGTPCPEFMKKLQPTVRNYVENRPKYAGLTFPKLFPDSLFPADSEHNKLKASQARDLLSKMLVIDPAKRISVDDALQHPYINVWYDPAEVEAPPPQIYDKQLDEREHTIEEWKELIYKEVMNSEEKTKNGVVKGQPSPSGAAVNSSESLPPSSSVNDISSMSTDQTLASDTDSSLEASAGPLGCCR
Sequence of Mitogen-activated protein kinase 9 (Homo sapiens) (P45984 whole entry, looked up): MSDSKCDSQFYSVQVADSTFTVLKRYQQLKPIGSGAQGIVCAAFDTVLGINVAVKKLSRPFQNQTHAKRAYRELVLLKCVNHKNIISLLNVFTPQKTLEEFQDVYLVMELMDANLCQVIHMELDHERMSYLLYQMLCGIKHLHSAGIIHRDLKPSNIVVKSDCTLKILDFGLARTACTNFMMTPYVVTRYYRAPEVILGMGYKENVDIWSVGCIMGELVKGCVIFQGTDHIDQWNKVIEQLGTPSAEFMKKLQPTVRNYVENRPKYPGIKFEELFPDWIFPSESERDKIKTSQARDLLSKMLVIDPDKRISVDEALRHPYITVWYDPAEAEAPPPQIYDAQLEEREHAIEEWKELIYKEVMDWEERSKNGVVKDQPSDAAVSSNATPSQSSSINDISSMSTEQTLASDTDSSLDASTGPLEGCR
Sequence of Casein kinase I isoform delta (Rattus norvegicus), Q06486 [M82F] (Q06486 whole entry M82F, the tested form may be a part, canonical isoform): as the sequence (P48730 whole entry, canonical isoform) above, with M82F, I381V counted along it

On to `CC(C)c1onc(-c2ccc(F)cc2)c1-c1ccncc1`, for which the inhibition came to 72% in test [1] and 87% in [3]. Moreover, in [2], the pIC50 was 6.64.

Turning to `COc1ccc(/C=C/C(=O)Nc2cc(-c3[nH]c(SC)nc3-c3ccc(F)cc3)ccn2)c(OC)c1`, the Activity stood at 2.41% in test [4] and 6.3% in test [7]. Moreover, the inhibition in test [5] was 18%. The inhibition result in test [6] was “Active”.

In the case of `COc1ccc(/C=C/C(=O)Nc2cc(-c3[nH]c([S+](C)[O-])nc3-c3ccc(F)cc3)ccn2)c(OC)c1` (centres undefined), the Activity turned out to be 5.32% in test [8], 12% in test [10], 3.95% in test [13] and 77.1% in test [14]. Besides, in test [9], the inhibition is 10%. Besides, in [11], the inhibition result is “Active”. Besides, the inhibition result in test [12] was “inactive”.

The values are drawn from ChEMBL document CHEMBL1155278, “3,4-Diaryl-isoxazoles and -imidazoles as potent dual inhibitors of p38alpha mitogen activated protein kinase and casein kinase 1delta” (J Med Chem, 2009).
